Non-standard residues stand in square brackets, D forms with d. Residues, ends and D or L forms follow the SMILES beside them. *: point of attachment. dNva(5-oxo-5-(4-MeOPh)) = COc1ccc(C(=O)CC[C@@H](N)C(=O)O)cc1; Triazol3yl(1,2,4-5-NH2) = Nc1nc(*)n[nH]1; dPhe(4-Cl) = N[C@H](Cc1ccc(Cl)cc1)C(=O)O; d2Nal = N[C@H](Cc1ccc2ccccc2c1)C(=O)O; Lys(iPr) = CC(C)NCCCC[C@H](N)C(=O)O; d3Pal = N[C@H](Cc1cccnc1)C(=O)O; Nicotinoyl = O=C(c1cccnc1)*; dOrn = NCCC[C@@H](N)C(=O)O; Orn = NCCC[C@H](N)C(=O)O
What was measured:
[1] = molecular target: T1, Gonadotropin-releasing hormone receptor (Homo sapiens, UniProt P30968); assay: The binding affinity towards Gonadotropin-releasing hormone receptor
T1 sequence (P30968 whole entry): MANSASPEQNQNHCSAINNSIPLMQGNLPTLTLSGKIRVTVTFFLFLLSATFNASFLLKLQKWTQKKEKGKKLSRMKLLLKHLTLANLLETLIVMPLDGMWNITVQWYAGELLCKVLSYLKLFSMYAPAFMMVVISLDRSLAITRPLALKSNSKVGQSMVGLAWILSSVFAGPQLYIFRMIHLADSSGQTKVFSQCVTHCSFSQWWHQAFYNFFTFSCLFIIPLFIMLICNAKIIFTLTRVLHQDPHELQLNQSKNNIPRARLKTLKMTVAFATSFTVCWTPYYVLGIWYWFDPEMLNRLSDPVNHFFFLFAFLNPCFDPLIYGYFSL

[2] = Retention time of the compound; format: ADME
Procedure, shortened: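 Peptide (0.5 mg/mL, 10 μL) was loaded in TEAP pH 7.0/CH3CN (76/24), acidified with H3PO4 where insoluble. Elution used a 30-48% CH3CN gradient over 30 min at 1.5 mL/min. Retention time is reported in minutes.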

| SMILES | Kd [1] [nM] | RT [2] [min] |
| --- | --- | --- |
| CC(=O)N[C@H](Cc1ccc2ccccc2c1)C(=O)N[C@H](Cc1ccc(Cl)cc1)C(=O)N[C@H](Cc1cccnc1)C(=O)N[C@@H](CO)C(=O)N[C@@H](CCCCNC(=O)c1cccnc1)C(=O)N[C@H](CCCCNC(=O)c1cccnc1)C(=O)N[C@@H](CC(C)C)C(=O)N[C@@H](CCCCNC(C)C)C(=O)N1CCC[C@H]1C(=O)N[C@H](C)C(N)=O (Ac-[d2Nal][dPhe(4-Cl)][d3Pal]SK(Nicotinoyl)[dK](Nicotinoyl)L[Lys(iPr)]P[dA]-NH2) | 0.35 | 13.6 |
| COc1ccc(C(=O)CC[C@@H](NC(=O)[C@H](CCCN=C(N)N)NC(=O)[C@H](CO)NC(=O)[C@@H](Cc2cccnc2)NC(=O)[C@@H](Cc2ccc(Cl)cc2)NC(=O)[C@@H](Cc2ccc3ccccc3c2)NC(C)=O)C(=O)N[C@@H](CC(C)C)C(=O)N[C@@H](CCCN=C(N)N)C(=O)N2CCC[C@H]2C(=O)N[C@H](C)C(N)=O)cc1 (Ac-[d2Nal][dPhe(4-Cl)][d3Pal]SR[dNva(5-oxo-5-(4-MeOPh))]LRP[dA]-NH2) | 0.67 | 22.8 |
| CC(=O)N[C@H](Cc1ccc2ccccc2c1)C(=O)N[C@H](Cc1ccc(Cl)cc1)C(=O)N[C@H](Cc1cccnc1)C(=O)N[C@@H](CO)C(=O)N[C@@H](CCCCNc1n[nH]c(N)n1)C(=O)N[C@H](CCCCNc1n[nH]c(N)n1)C(=O)N[C@@H](CC(C)C)C(=O)N[C@@H](CCCCNC(C)C)C(=O)N1CCC[C@H]1C(=O)N[C@H](C)C(N)=O (Ac-[d2Nal][dPhe(4-Cl)][d3Pal]SK(Triazol3yl(1,2,4-5-NH2))[dK](Triazol3yl(1,2,4-5-NH2))L[Lys(iPr)]P[dA]-NH2) | 0.48 | 7.08 |
| CC(=O)N[C@H](Cc1ccc2ccccc2c1)C(=O)N[C@H](Cc1ccc(Cl)cc1)C(=O)N[C@H](Cc1cccnc1)C(=O)N[C@@H](CO)C(=O)N[C@@H](CCCCNc1n[nH]c(N)n1)C(=O)N[C@H](CCCCNc1n[nH]c(N)n1)C(=O)N[C@@H](CC(C)C)C(=O)N[C@@H](CCCCNC(C)C)C(=O)N1CCC[C@H]1C(=O)NCC(N)=O | 0.86 | 5.53 |

The next compounds have a lower Kd [1] than those just listed; values first:

| Kd [1] [nM] | RT [2] [min] | SMILES |
| --- | --- | --- |
| 0.24 | 14.1 | CC(=O)N[C@H](Cc1ccc2ccccc2c1)C(=O)N[C@H](Cc1ccc(Cl)cc1)C(=O)N[C@H](Cc1cccnc1)C(=O)N[C@@H](CO)C(=O)N[C@@H](CCCNC(=N)N)C(=O)N[C@H](Cc1cccnc1)C(=O)N[C@@H](CC(C)C)C(=O)N[C@@H](CCCNC(=N)N)C(=O)N1CCC[C@H]1C(=O)N[C@H](C)C(N)=O |
| 0.21 | 6.2 | CC(=O)N[C@H](Cc1ccc2ccccc2c1)C(=O)N[C@H](Cc1ccc(Cl)cc1)C(=O)N[C@H](Cc1cccnc1)C(=O)N[C@@H](CO)C(=O)N[C@@H](CCCNc1n[nH]c(N)n1)C(=O)N[C@H](CCCNc1n[nH]c(N)n1)C(=O)N[C@@H](CC(C)C)C(=O)N[C@@H](CCCCNC(C)C)C(=O)N1CCC[C@H]1C(=O)N[C@H](C)C(N)=O (Ac-[d2Nal][dPhe(4-Cl)][d3Pal]S[Orn](Triazol3yl(1,2,4-5-NH2))[dOrn](Triazol3yl(1,2,4-5-NH2))L[Lys(iPr)]P[dA]-NH2) |
